Data reported in publication PMC2212161 (The Journal of Experimental Medicine, 1998).
Read-outs that look alike come from different tables or passages of the source.

Assays:
F19/caspase-6 [1] = assay type: cell-based, human; settings: inhibitor 10–100 μM preincubated before Fas receptor cross-linking; Fig. 2 C
F22/caspase-7 [2] = assay type: cell-based, human
F20/caspase-3-p20 [3] = assay type: cell-based, human
F17/caspase-3-p17 [4] = assay type: cell-based, human
F19/caspase-6 [5] = experiment: Cell-free caspase activation in Jurkat extracts triggered by caspase-8: F19; assay type: biochemical, human
F22/caspase-7 [6] = experiment: Cell-free caspase activation in Jurkat extracts triggered by caspase-8: F22; assay type: biochemical, human
F17/caspase-3-p17 [7] = experiment: Cell-free caspase activation in Jurkat extracts triggered by caspase-8: F17; assay type: biochemical, human
[8] = tested on: active caspases in Jurkat cytoplasmic extracts; assay type: biochemical, human; settings: inhibitor 10 μM; Fig. 2 A
[9] = tested on: caspase activity in Fas-stimulated Jurkat cells; experiment: Flow cytometric analysis of intracellular caspase activity with PhiPhiLux-G2D2; assay type: cell-based, human; settings: inhibitor 100 μM alone without Fas stimulation; data not shown
NuMA [10] = experiment: Immunoblotting for NuMA cleavage in Fas-stimulated Jurkat cells; assay type: cell-based, human; settings: Fig. 5 B
Summary of the method: (§1)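 Jurkat cells were preincubated with inhibitor, then Fas-stimulated. Whole-cell extracts were made by boiling pellets 3 min in SDS sample buffer (50 mM Tris-HCl pH 6.8, 15% sucrose, 3% SDS). Gels were 5% SDS-PAGE for NuMA (rabbit polyclonal r240-C) and 10% for PARP (mAb C-2-10) and PAK2 (rabbit anti-ste20-subdomain VI). Proteins were blotted to nitrocellulose and cleavage fragments immunodetected.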

PARP = experiment: Immunoblotting for PARP cleavage in Fas-stimulated Jurkat cells; assay type: cell-based, human; settings: Fig. 5 C
Summary of the method: as §1

PAK2 = experiment: Immunoblotting for PAK2 cleavage in Fas-stimulated Jurkat cells; assay type: cell-based, human; settings: Fig. 5 D
Summary of the method: as §1

[11] = tested on: Fas-stimulated Jurkat cells; experiment: Nuclear morphological changes; assay type: cell-based, human; settings: inhibitor 100 μM preincubated 1 h 37°C; anti-Fas mAb 4 h; DAPI; Fig. 6
Summary of the method: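 Jurkat cells were preincubated 1 h at 37°C with inhibitor (1, 10 or 100 μM) or 1% DMSO, then stimulated with anti-Fas mAb for 4 h; unstimulated cells were kept 4 h as control. Cells were fixed with 1% glutaraldehyde, stained with 2 μg/ml DAPI, and scored microscopically for chromatin condensation, nuclear shrinkage and fragmentation.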

[12] = tested on: Fas-stimulated Jurkat cells; experiment: Flow cytometric analysis of DNA fragmentation; assay type: cell-based, human; settings: anti-Fas mAb 4 h, Fig. 7 B
Summary of the method: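 Jurkat cells were pretreated with inhibitor, then given anti-Fas mAb for 4 h. Cells (10⁶) were fixed in 70% ethanol for 2 h on ice, washed in PBS, and treated with 10 μg/ml RNase A for 30 min at 37°C. They were stained with 50 μg/ml propidium iodide for 30 min on ice in the dark, and PI (log scale) was recorded against forward scatter by flow cytometry.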

[13] = tested on: Fas-stimulated Jurkat cells; experiment: Apoptotic body formation; assay type: cell-based, human; settings: for Appearance of the cell population with the lowest FSC: flow cytometry; for Apoptotic body formation: phase contrast microscopy, Fig. 8
Summary of the method: (§2)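 Jurkat cells were preincubated 1 h at 37°C with inhibitor or 1% DMSO, then stimulated with anti-Fas mAb for 4 h. Cell size was read as forward scatter in flow cytometry, from PhiPhiLux-loaded or PI-stained cells. Reference was the lower FSC border of normally growing cells. Cell shape and apoptotic bodies were viewed by phase contrast microscopy.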

[14] = tested on: Fas-stimulated Jurkat cells; experiment: Shrinkage of cytoplasm / cell size; assay type: cell-based, human; settings: for Shrinkage of cytoplasm / decrease in cell size (FSC): Figs. 3 B and 7 B; for Fas-induced shrinkage of cells: phase contrast microscopy, Fig. 8
Summary of the method: as §2

[15] = tested on: Fas-stimulated Jurkat cells; experiment: Mitochondrial PT; assay type: cell-based, human; settings: Fas stimulation 4 h, Fig. 9 B
Summary of the method: (§3)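 Jurkat cells (5 × 10⁵) were pretreated 1 h with inhibitor, then stimulated with anti-Fas for 4 h. Cells were mesh-filtered and analysed at once by flow cytometry.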

[16] = tested on: Fas-stimulated Jurkat cells; experiment: PS externalization; assay type: cell-based, human; settings: Fas stimulation 4 h, Fig. 9 B; for PS externalization (increase in annexin V binding): inhibitor 100 μM pretreated 1 h
Summary of the method: as §3

Caspase-8 = experiment: Sensitivity of caspase-8 to DMQD-CHO; assay type: biochemical; settings: data not shown
F19/caspase-6 [17] = settings: cited from earlier work
F20/caspase-3-p20 [18] = settings: cited from earlier work
NuMA [19] = settings: Fas-stimulated Jurkat cells; cited from earlier work
[20] = tested on: active caspases in Fas-stimulated Jurkat cells; assay type: cell-based, human; settings: inhibitor 100 μM, preincubated 1 h; anti-Fas mAb 4 h; Fig. 1 A
pro–caspase-7 = experiment: Processing of pro–caspase-7 in Fas-stimulated Jurkat cells; assay type: cell-based, human; settings: inhibitor 100 μM; same blot reprobed with anti–caspase-7 Ab; Fig. 1 B
Summary of the method: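 The affinity-labeling blot from Jurkat cells (inhibitor preincubation 1 h, anti-Fas CH-11 100 ng/ml, 4 h, serum-free RPMI-1640) was reprobed with anti-caspase-7 antibody to follow pro-caspase-7 processing.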

F20/caspase-3-p20 [21] = experiment: Cell-free caspase activation in Jurkat extracts triggered by caspase-8: F20; assay type: biochemical, human; settings: inhibitor 10 nM added before caspase-8; data not shown
[22] = tested on: KB epidermal carcinoma cells; settings: inhibitor 50 μM; cited from earlier work
[23] = inhibitor 10–100 μM preincubated before Fas receptor cross-linking, Fig. 2 C
[24] = inhibitor 100 μM, flow cytometry
[25] = inhibitor 100 μM pretreated 1 h
[26] = inhibitor 10 μM, preincubated 1 h, anti-Fas mAb 4 h, Fig. 1 A
[27] = inhibitor 10 nM added before caspase-8, data not shown

Substance: Ac-DMQD-aldehyde [DMQD-CHO]
- Appearance of F19/caspase-6 (F19/caspase-6 [1]): blocked
- Activation of caspase-7 (time course) (F22/caspase-7 [2]; inhibitor 100 μM preincubated 1 h, Fig. 2 D): uninterrupted
- Labeling of F22 (F22/caspase-7 [2]; inhibitor up to 100 μM, Fig. 2 C): persisted
- Labeling of F20/caspase-3-p20 (F20/caspase-3-p20 [3]; [23]): suppressed
- Labeling of F17/caspase-3-p17 (F17/caspase-3-p17 [4]; [23]): suppressed
- Concentration preventing appearance of F19/caspase-6 (F19/caspase-6 [5]; preincubation before addition of caspase-8, Fig. 2 A): 1 to 2 µM
- Labeling of F22/caspase-7 (F22/caspase-7 [6]; inhibitor up to 5 μM, Fig. 2 A): unhindered
- Labeling of F17/caspase-3-p17 (F17/caspase-3-p17 [7]; inhibitor 1–2 μM, Jurkat extract preincubated, caspase-8, 4 h 37°C, Fig. 2 A): suppressed
- Caspase labeling (all) [8]: loss of all labeling
- Increase in PhiPhiLux-G2D2 fluorescence or cell shrinkage [9]: did not induce
- Generation of the 160-kD NuMA fragment (NuMA [10]; inhibitor 100 μM): blocked
- Generation of the 180-kD NuMA fragment (NuMA [10]; inhibitor 100 μM): blocked
- PARP cleavage (PARP; inhibitor 100 μM): only weakly inhibited
- Cleavage of PAK2 (PAK2; inhibitor 100 μM): suppressed
- Nuclear morphological changes [11]: completely blocked
- DNA fragmentation ([12]; inhibitor 100 μM): completely inhibited
- Appearance of the cell population with the lowest FSC ([13]; inhibitor 100 μM, Figs. 3 B and 7 B): suppressed
- Apoptotic body formation ([13]; inhibitor 100 μM): formed no apoptotic bodies
- Shrinkage of cytoplasm / decrease in cell size (FSC) [14, 24]: proceeded to a significant degree
- Fas-induced shrinkage of cells ([14]; inhibitor 100 μM): Neither 100 μM DMQD-CHO (Fig. 8 h) nor 10 μM VEID-CHO (Fig. 8 d) affected
- Mitochondrial PT [15, 25]: not affected
- PS externalization (increase in annexin V binding) [16]: suppressed
- Sensitivity of caspase-8 (Caspase-8): relatively insensitive
- Concentration required to block activity of caspase-6 relative to caspase-7 (F19/caspase-6 [17]; higher for caspase-6): ~10 fold
- Activity of F19/caspase-6 (F19/caspase-6 [17]; inhibitor even at 100 μM): insensitive
- Concentrations previously shown to block the activity of F20/caspase-3-p20 (F20/caspase-3-p20 [18]): 1 to 2 µM

Substance: DEVD-CHO
- NuMA cleavage (NuMA [19]): blocked

Substance: acetyl-Val-Ileu-Asp-aldehyde [VEID-CHO]
- Labeling of F22/caspase-7 (F22/caspase-7 [2]; [26]): unaffected
- Labeling of F20/caspase-3-p20 (F20/caspase-3-p20 [3]; [26]): unaffected
- Labeling of F17/caspase-3-p17 (F17/caspase-3-p17 [4]; [26]): Suppression
- Caspase labeling (all) [20]: loss of all caspase labeling
- Processing of pro–caspase-7 (pro–caspase-7): blocked
- Activity of caspase-6 in cell-free activation (F19/caspase-6 [5]; [27]): selectively blocked
- Activation of caspase-7 in cell-free activation (F22/caspase-7 [6]; [27]): minimal effects
- Activation of caspase-3-p20 in cell-free activation (F20/caspase-3-p20 [21]): minimal effects
- Activation of caspase-3-p17 in cell-free activation (F17/caspase-3-p17 [7]; [27]): minimal effects
- Proteolysis yielding the 180-kD NuMA fragments (NuMA [10]; inhibitor 1 μM): not affected
- 180-kD NuMA fragment (NuMA [10]; inhibitor 10 μM): moderate decrease
- Production of the 160-kD NuMA fragment (NuMA [10]; inhibitor 1–10 μM): suppressed
- PARP cleavage (PARP; inhibitor 1 μM): did not affect
- PARP cleavage (PARP; inhibitor 10 μM): Partial blockade
- PARP cleavage (PARP; inhibitor 100 μM): markedly suppressed
- Cleavage of PAK2 (PAK2; inhibitor up to 10 μM): failed to affect
- DNA fragmentation ([12]; inhibitor 100 μM): suppresses both
- DNA fragmentation ([12]; inhibitor up to 10 μM): did not prevent
- Appearance of the cell population with the lowest FSC ([13]; inhibitor 10 μM, Fig. 7 B): had no effect
- Apoptotic body formation ([13]; inhibitor up to 10 μM): did not prevent
- Cell size (FSC) ([14]; inhibitor 10 μM, flow cytometry, Fig. 7 B): had no effect
- Fas-induced shrinkage of cells ([14]; inhibitor 10 μM): Neither 100 μM DMQD-CHO (Fig. 8 h) nor 10 μM VEID-CHO (Fig. 8 d) affected
- Shrinkage of cytoplasm / decrease in cell size (FSC) [14, 24]: markedly suppressed
- Fas-induced shrinkage of cells ([14]; inhibitor 100 μM): completely blocked
- Mitochondrial PT ([15]; inhibitor 10 μM pretreated 1 h): Neither PT nor PS externalization were affected
- Mitochondrial PT [15, 25]: markedly inhibited
- PS externalization ([16]; inhibitor 10 μM pretreated 1 h): Neither PT nor PS externalization were affected
- PS externalization (increase in annexin V binding) [16]: markedly inhibited

Substance: benzyloxycarbonyl-Asp-Glu-Val-Asp(OMe)-fluoromethylketone [zDEVD-FK]
- Fas-induced chromatin condensation and apoptotic body formation [22]: abolished

Substance: benzyloxycarbonyl-Val-Ala-Asp(OMe)-fluoromethylketone [zVAD-fmk]
- NuMA cleavage (NuMA [19]): blocked
